Results reported in article PMC10692362 (Acta Pharmaceutica Sinica. B, 2023).
Where a chain is given by its changes, count along the chain named.

Tests used:
T-47D^Y537S cells = test: Cell viability assay; type: cell-based, human; details: Homo sapiens, 72 h, read-out: T-47D^Y537S IC50
ERα D538G = biological target: T1, ERα D538G (Homo sapiens, UniProt P03372, D538G); test: Immunoblot analysis of ERα degradation in T-47D^D538G cells; type: cell-based; details: 5 μmol/L over 12 h
T1 sequence (P03372 1-595 D538G): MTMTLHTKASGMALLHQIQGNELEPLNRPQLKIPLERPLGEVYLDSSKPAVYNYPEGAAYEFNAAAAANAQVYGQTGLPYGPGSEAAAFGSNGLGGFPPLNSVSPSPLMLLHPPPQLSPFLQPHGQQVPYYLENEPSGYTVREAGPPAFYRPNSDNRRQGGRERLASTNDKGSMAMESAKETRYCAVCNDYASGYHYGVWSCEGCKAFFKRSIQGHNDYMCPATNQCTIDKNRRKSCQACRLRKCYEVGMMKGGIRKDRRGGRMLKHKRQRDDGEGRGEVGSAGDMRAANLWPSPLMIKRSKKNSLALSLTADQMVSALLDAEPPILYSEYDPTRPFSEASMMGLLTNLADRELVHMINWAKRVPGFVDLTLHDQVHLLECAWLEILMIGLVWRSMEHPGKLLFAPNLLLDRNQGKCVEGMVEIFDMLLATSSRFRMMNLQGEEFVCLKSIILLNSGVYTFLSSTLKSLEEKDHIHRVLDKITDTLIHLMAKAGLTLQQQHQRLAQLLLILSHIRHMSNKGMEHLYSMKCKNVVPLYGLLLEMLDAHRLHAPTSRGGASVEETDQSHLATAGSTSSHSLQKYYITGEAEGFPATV

ERα Y537S = biological target: T2, ERα Y537S (Homo sapiens, UniProt P03372, Y537S); test: Immunoblot analysis of ERα degradation in T-47D^Y537S cells; type: cell-based; details: 5 μmol/L over 12 h
T2 sequence (P03372 1-595 Y537S): T1 sequence (P03372 1-595 D538G) with Y537S, G538D

ERα = test: Immunoblot analysis of ERα degradation across ERα^WT and ERα^MUT BC cell lines; type: cell-based, human; details: 5 μmol/L 29c with 10 μmol/L MG-132
ERβ = ERβ (Homo sapiens, UniProt Q92731); type: cell-based; details: 5 μmol/L, HEK-293T cells
How it was run: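 Transfected HEK-293T cells treated with test compound; ERβ protein assessed by immunoblot. Lysates prepared with RIPA buffer, resolved by SDS-PAGE and transferred to PVDF. Membranes blocked in 5% skim milk and developed by ECL, with β-actin as loading control.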

[1] = tested on: ERα^WT and ERα^MUT BC cell lines (MCF-7, LCC-2, T-47D, T-47D^D538G, T-47D^Y537S); test: Apoptosis by flow cytometry; type: cell-based, human; details: 5 μmol/L, 48 h
PK studies in mice = type: in vivo, BALB/c female mice
How it was run: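 Female BALB/c mice (n = 3/group) were dosed iv at 2 mg/kg in DMSO/PEG400/β-cyclodextrin/saline (5:40:10:45), ip at 4 mg/kg in DMSO/PEG400/saline (5:40:55), or po at 20 mg/kg in corn oil/DMSO (95:5). Blood was sampled at […]. Plasma was deproteinised with MeCN and analysed by LC/MS/MS, with three plasma samples per time point.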

MCF-7 tumor xenograft = MCF-7 tumor xenograft model in BALB/c nude mice; type: in vivo
How it was run: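 Female BALB/c nude mice (15–18 g, 5 weeks old) received 1 × 10⁷ MCF-7 cells in 100 μL PBS into the right axillary mammary fat pad. Tumour volume (W² × L × 0.5) and body weight were measured every 2 days. Mice were sacrificed on Day 33. Tumours were assessed by IHC (Ki-67, ERα) and ERα Western blot.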

[2] = female, BALB/c, mouse, plasma, ip, 4 mg/kg
[3] = female, BALB/c, mouse, plasma, iv, 2 mg/kg
[4] = female, BALB/c, mouse, plasma, po, 20 mg/kg

ERβ, sequence (Q92731 whole entry): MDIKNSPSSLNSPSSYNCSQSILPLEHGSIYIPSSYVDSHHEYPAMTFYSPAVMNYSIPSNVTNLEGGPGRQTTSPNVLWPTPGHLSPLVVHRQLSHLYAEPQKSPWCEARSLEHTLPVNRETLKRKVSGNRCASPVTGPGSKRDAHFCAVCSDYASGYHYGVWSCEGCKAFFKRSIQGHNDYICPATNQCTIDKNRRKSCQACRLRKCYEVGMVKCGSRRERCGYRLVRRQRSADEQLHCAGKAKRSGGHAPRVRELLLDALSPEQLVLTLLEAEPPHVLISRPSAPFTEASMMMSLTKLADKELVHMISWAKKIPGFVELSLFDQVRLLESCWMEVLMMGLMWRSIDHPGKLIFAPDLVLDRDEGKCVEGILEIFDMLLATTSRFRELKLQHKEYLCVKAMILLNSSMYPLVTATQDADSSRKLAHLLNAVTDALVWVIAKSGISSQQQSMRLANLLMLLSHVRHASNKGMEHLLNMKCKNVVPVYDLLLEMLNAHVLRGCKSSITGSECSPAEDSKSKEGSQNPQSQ

## CC(C)=CC(=O)Nc1ccc(C2=C(c3ccc(O)cc3)C3OC2CC3S(=O)(=O)N(CC(F)(F)F)c2ccc(O)cc2)cc1 (stereo not shown) [Compound 29c, N-(4-(3-(4-Hydroxyphenyl)-5-(N-(4-hydroxyphenyl)-N-(2,2,2-trifluoroethyl)sulfamoyl)-7-oxabicyclo[2.2.1]hept-2-en-2-yl)phenyl)-3-methylbut-2-enamide]
T-47D^Y537S cells
  IC50: 880 ± 150 nM
ERα D538G
  ERα degradation time course, T-47D^D538G: completely degraded
ERα Y537S
  ERα degradation time course, T-47D^Y537S: completely degraded
ERα
  ERα degradation with proteasome inhibitor: lost its ability to degrade ERα
ERβ
  ERβ degradation (immunoblot): no degradation capacity for ERβ
[1]
  Induction of apoptosis: significantly induced apoptosis
PK studies in mice; [2]
  AUC: 960 ng·h/mL
  Cmax: 352 ng/mL
  Tmax: 0.167 h
  half-life: 6.38 h
PK studies in mice; [3]
  AUC: 1210 ng·h/mL
  Cmax: 1420 ng/mL
  Tmax: 0.083 h
  Vd: 4.5 L/kg
  clearance: 27.7 mL/min/kg
  half-life: 2.77 h
PK studies in mice; [4]
  AUC: 360 ng·h/mL
  Cmax: 153 ng/mL
  Tmax: 0.5 h
  half-life: 5.81 h
PK studies in mice; mice
  Oral bioavailability: insufficient oral bioavailability
MCF-7 tumor xenograft; 4 mg/kg ip
  ERα level in xenograft tumors (IHC, Western blot): significantly degrade ERα
MCF-7 tumor xenograft; 4 mg/kg ip every other day, Day 32
  TGI (tumor growth inhibition): 92%
MCF-7 tumor xenograft; both at 2 mg/kg
  Tumor weight, 29c compared with Ful: no statistically significant difference in tumor weight
MCF-7 tumor xenograft; heart, liver, spleen, kidney, ip administration
  H&E analysis of main visceral organs: did not show significant changes in the main visceral organs
MCF-7 tumor xenograft; ip 2 or 4 mg/kg every other day
  Body weight of mice: did not apparently reduce mice body weight
MCF-7 tumor xenograft; ip administration
  Tumor cell proliferation (Ki-67 IHC): significantly reduced tumor cell proliferation
MCF-7 tumor xenograft; ip dose of 2 or 4 mg/kg
  Tumor growth inhibition activity: significant tumor growth inhibition
